Screening data: PubChem, several laboratories
SENP7 inh: blocks the human protease SENP7; recombinant SENP7, Z-RLRGG-aminoluciferin luminescence, 40 min; inhibition, % at 5 µM; 330,000 tested, 1.5% active;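 active means inhibition above about 50% at the single test dose, limit read from the data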;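 further: plate controls were DMSO with enzyme for no effect and no enzyme buffer wells for full effect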
Target sequence (Q9BQF6 706-1050 limits assumed): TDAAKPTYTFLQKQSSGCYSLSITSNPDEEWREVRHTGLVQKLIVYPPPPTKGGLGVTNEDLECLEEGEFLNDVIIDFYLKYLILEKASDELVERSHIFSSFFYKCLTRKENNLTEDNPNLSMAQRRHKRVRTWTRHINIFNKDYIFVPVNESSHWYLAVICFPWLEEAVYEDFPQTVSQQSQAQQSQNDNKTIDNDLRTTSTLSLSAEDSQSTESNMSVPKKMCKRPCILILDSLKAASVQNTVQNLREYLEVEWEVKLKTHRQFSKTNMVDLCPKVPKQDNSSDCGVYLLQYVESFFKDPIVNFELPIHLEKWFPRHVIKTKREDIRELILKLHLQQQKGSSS
SENP8 block-1: blocks human SENP8 cleavage of Nedd8 substrate; Q96LD8; recombinant SENP8, Nedd8 substrate fluorescence; inhibition, % at 20 µM; 360,000 tested, 0.64% active; AID 602440; in the data active means inhibition mostly above about 40%, no sharp cut-off; inactive means mostly below about 27%
Target sequence (Q96LD8 whole entry, looked up): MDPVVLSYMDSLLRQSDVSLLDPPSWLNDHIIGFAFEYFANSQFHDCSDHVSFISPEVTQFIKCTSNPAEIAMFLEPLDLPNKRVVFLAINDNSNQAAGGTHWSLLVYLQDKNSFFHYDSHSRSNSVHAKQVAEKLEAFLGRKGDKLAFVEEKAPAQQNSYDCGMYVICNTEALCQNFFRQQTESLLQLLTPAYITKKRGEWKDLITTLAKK
UCH37 DUB inh: inhibitors of human deubiquitinating enzyme UCH37 | Q9Y5K5 | purified proteasome/UCH37, Ub-AMC cleavage fluorescence | inhibition, % (no concentration beside the values) | 330,000 tested, 0.33% active;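 active means mean inhibition over replicate wells above about 20%, limit read from the data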;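 further: 0% = compound-free wells with enzyme and 100% = wells lacking proteasome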
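Reagent: Ub-AMC substrate; assay system: Proteasome-associated human UCH37 deubiquitinase; controls: no-proteasome and no-compound wells; read-out: % inhibition of Ub-AMC cleavage fluorescence; timing: 30 min preincubation with enzyme, 25 min cleavage at room temperature; signal: AMC fluorescence from Ub-AMC cleavage, excitation 355 nm, emission 460 nm; buffer or medium: Tris-HCl pH 7.4 plus ovalbumin, ATP-MgCl2, DTT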
SENP1 inh: blocks the human SENP1 SUMO protease catalytic domain | Q9P0U3 | recombinant SENP1 catalytic domain, CyPet-SUMO1-YPet FRET cleavage | inhibition, % at 10 µM | 360,000 tested, 0.21% active;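 active means inhibition at least 30% at 10 µM, raw YFP signal under a set limit, fluorescence ratio 0.5 to 1.5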;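 further: 0% = enzyme with DMSO and 100% = no enzyme wells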
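Assay system: hSENP1 catalytic domain, recombinant. Amount: SENP1 enzyme, 20 pM final. Schedule: 50 min reaction, RT, dark. Technique: FRET, CFP and YFP emission. Control set: no-enzyme wells low, DMSO-plus-enzyme wells high control.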
SENP8 block-2: blocks the human protease SENP8. Q96LD8. purified SENP8, Z-RLRGG-aminoluciferin cleavage, luminescence. inhibition, % at 10 µM. 330,000 tested, 1.2% active; in the data active means inhibition above about 50%
SENP6 block: SENP6 protease inhibition; Q9GZR1; Recombinant SENP6 catalytic domain, aminoluciferin luminescence; inhibition, % at 10 µM; 330,000 tested, 1.8% active; AID 2599;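 active means inhibition above about 50% at the single tested dose, limit read from the data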;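 further: plate controls were DMSO wells with enzyme for no effect and DMSO wells lacking enzyme for full effect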
SENP8 conf: human SENP8 inhibition, confirmed. shares compounds with SENP7 inh. Recombinant SENP8, Z-RLRGG-aminoluciferin luminescence, 60 min. inhibition, % at 12.5 µM. 6,200 tested, 40% active. AID 488912;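 active means mean inhibition across replicates above about 50%, limit read from the data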
SENP6 confirm: human SENP6 inhibition, confirmed. shares compounds with SENP7 inh. inhibition, % at 12.5 µM. AID 488915. recombinant SENP6, Z-RLRGG-aminoluciferin luminescence. 6,200 tested, 58% active
SENP7 conf: human SENP7 inhibition, confirmed. recombinant SENP7, Z-RLRGG-aminoluciferin luminescence, 40 min. inhibition, % at 12.5 µM. 6,200 tested, 69% active. AID 488917. shares compounds with SENP7 inh
Casp3 select: inhibits human caspase-3 in SENP selectivity test; AID 488918; 6,200 tested, 60% active; shares compounds with SENP7 inh; inhibition, % at 12.5 µM; purified caspase-3, Z-DEVD-aminoluciferin luminescence, 60 min;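 active means mean inhibition above about 50%, limit read from the data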;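 further: plate controls were enzyme with DMSO for no effect and wells without caspase-3 for full effect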
Target sequence (P42574 28-227 limits assumed): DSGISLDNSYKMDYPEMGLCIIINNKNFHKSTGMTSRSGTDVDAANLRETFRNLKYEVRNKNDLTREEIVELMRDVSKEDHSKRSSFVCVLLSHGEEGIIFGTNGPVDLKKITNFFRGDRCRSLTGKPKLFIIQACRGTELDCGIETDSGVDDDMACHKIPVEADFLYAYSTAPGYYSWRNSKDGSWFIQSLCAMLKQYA
SENP luc ctr: luminescence interference (SENP counter-screen) | inhibition, % at 12.5 µM | shares compounds with SENP7 inh | 6,200 tested, 39% active | AID 488919 | Pre-incubated SENP8/Z-RLRGG-aminoluciferin, luciferase luminescence interference;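 active means mean inhibition above about 50% when retested at one dose, limit read from the data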;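 further: plate controls were DMSO wells with completed reaction for no effect and substrate without enzyme for full effect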
Starred values were filed as active, the others as inactive; i = inactive; nt = no result shown. Sampled rows, rich in hits. Any-hit rate of the full collection: about 2.6%.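 How the source made its calls, unless noted: active means mean inhibition above about 50% in the one-dose retest (limit read from the data); inactive means the rest.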

SMILES | SENP7 inh | SENP8 block-1 | UCH37 DUB inh | SENP1 inh | SENP8 block-2 | SENP6 block | SENP8 conf | SENP6 confirm | SENP7 conf | Casp3 select | SENP luc ctr
CC(CC(=O)Nc1ccc(N(C)C)cc1)=NNC(=O)c1ccc(F)cc1 | nt | nt | 5 | nt | nt | nt | nt | nt | nt | nt | nt
CCOc1ccc(-c2c(C(=O)NN=Cc3cccc(Br)c3)nnn2-c2nonc2N)cc1 | nt | nt | 4 | nt | nt | nt | nt | nt | nt | nt | nt
Cc1cccc(C(=O)Nc2sc3c(c2C(=O)O)CCCC3)c1 | 70* | -83 | 1 | 2 | 93* | 93* | 97* | 98* | 102* | 95* | 79*
CC(=O)N(/N=C1\Sc2ccccc2C1=O)c1ccc(C)cc1C | 70* | -53 | nt | -10 | 83* | 87* | 6 | 65* | 38 | 15 | -1
COc1ccc(C(=O)Nc2ccc3ccccc3c2)cc1 | 96* | 6 | -1 | 2 | 86* | 88* | 5 | 84* | 100* | 80* | 32
COc1ccc(C(=O)NN/C(=N/S(=O)(=O)c2ccc(C)cc2)c2ccccc2)cc1 | 78* | -152 | -1 | 0 | 54* | 88* | 69* | 64* | 88* | 70* | 73*
Cc1cccc(C(=O)O/N=C(\N)c2ccc(Cl)cc2)c1 | 50 | 13 | 2 | 3 | 22 | 25 | nt | nt | nt | nt | nt
COc1ccc(C2=NN3C(C2)c2ccccc2OC32C(=O)N(C)c3ccccc32)cc1 (stereo not drawn) | 80* | -452 | -20 | -28 | 79* | 91* | 12 | 4 | 14 | 8 | 5
CCCC(=O)Nc1ccc(NC(=O)c2cccc(OC)c2)nc1 | 46 | 17 | 1 | 1 | 16 | 52* | 42 | 39 | 75* | 76* | 52*
O=c1ccc(/C=C/c2ccccc2)nn1Cc1ccccc1 | -5 | -460 | -25 | -1 | 4 | -1 | nt | nt | nt | nt | nt
O=C(NNC(=O)c1cc2ccccc2cc1O)c1cccs1 | 87* | -17 | 0 | -8 | 95* | 93* | 97* | 98* | 102* | 97* | 91*
Cc1cc(C)nc(NN=Cc2cccc([N+](=O)[O-])c2)n1 | nt | nt | 9 | nt | nt | nt | nt | nt | nt | nt | nt
c1ccc(-c2nc(C3CCCCC3)no2)cc1 | 34 | 13 | 1 | 0 | 12 | 59* | -5 | -1 | 57* | 13 | 5
COc1ccc(OCC(=O)NN=CC2CC=CCC2)cc1 (stereo not drawn) | nt | nt | 4 | nt | nt | nt | nt | nt | nt | nt | nt
OC1(C#Cc2c(-c3ccsc3)oc3ccc(N4CCOCC4)cc23)CCCCC1 | -5 | -472 | -37 | -7 | -7 | -2 | nt | nt | nt | nt | nt
CCOc1ccc(NC(=O)c2nccnc2CO)cc1 | 48 | -12 | 3 | 0 | 14 | 53* | 38 | 35 | 74* | 82* | 55*
c1cc2c3c(cccc3c1)C(N1CCCCC1)=N2 | 13 | -240 | -21 | -16 | 36 | 69* | -9 | -5 | -9 | 3 | 3
Cn1cnnc1SCc1ccc(C(=O)NN=C(CCC(=O)O)c2ccc(C(C)(C)C)cc2)cc1 | nt | nt | -1 | nt | nt | nt | nt | nt | nt | nt | nt
Cc1cc(C=NNC(=O)c2ccncc2)c(C)n1-c1cccc(C(F)(F)F)c1 | nt | nt | 3 | nt | nt | nt | nt | nt | nt | nt | nt
Clc1ccccc1-c1nc2ccccc2[nH]1 | 38 | -37 | -1 | 1 | 19 | 24 | nt | nt | nt | nt | nt
COC(=O)CCc1c(C)c(C(=O)c2cc(F)c(F)c(F)c2F)c2ccccn12 | 4 | -30 | 4 | -62 | 28 | 77* | 8 | 7 | -9 | -3 | -3
CC(=NOC(=O)Nc1ccccc1)c1cnn(-c2cc(C(F)(F)F)cc(C)n2)c1C | nt | nt | 5 | nt | nt | nt | nt | nt | nt | nt | nt
Cc1ccc(C2CC(=O)N3CN(Cc4ccco4)CSC3=C2C#N)cc1 (stereo not drawn) | 6 | 0 | 4 | -7 | -2 | 12 | nt | nt | nt | nt | nt
CC(=NNC(=O)NC1CCCCC1)c1ccc(OC(F)F)cc1OC(F)F | nt | nt | 0 | nt | nt | nt | nt | nt | nt | nt | nt
CCOc1ccc(NC(=O)CC2Nc3ccccc3NC2=O)cc1 (stereo not drawn) | 7 | -50 | -2 | -86 | 4 | 11 | nt | nt | nt | nt | nt
SMILES | SENP7 inh | SENP8 block-1 | UCH37 DUB inh | SENP1 inh | SENP8 block-2 | SENP6 block | SENP8 conf | SENP6 confirm | SENP7 conf | Casp3 select | SENP luc ctr
Cc1ccc(C(=O)c2ccc(C)cc2)cc1 | 8 | 12 | 4 | 1 | -11 | -25 | nt | nt | nt | nt | nt
COc1ccc2nc(NC(=O)c3ccccc3O)sc2c1 | 82* | -290 | -98 | -7 | 86* | 84* | 42 | 38 | 70* | 60* | 5
NC(=S)NN=Cc1c[nH]c2ccc(OCc3ccccc3)cc12 | nt | nt | -1 | nt | nt | nt | nt | nt | nt | nt | nt
CCOc1cccc(C(=O)Nc2ccc(NC(=O)c3ccccc3)c(C)c2)c1 | 78* | 26 | 2 | 1 | 77* | 78* | 12 | 24 | 43 | 86* | 1
Brc1ccc(-c2ncc(-c3ccccc3)cn2)cc1 | 74* | 18 | 2 | 4 | 20 | 7 | 11 | 12 | -6 | -3 | -2
COc1nc(SCC(=O)Nc2ccccc2Cl)nc(N(C)C)n1 | 2 | 11 | 4 | 0 | -3 | 85* | 12 | 8 | 3 | 7 | 13
COc1cccc(C(=O)Nc2nnc(SCC(=O)Nc3ccc(NC(C)=O)cc3)s2)c1 | 49 | -30 | 5 | 1 | 55* | 70* | 32 | 61* | 86* | 67* | 12
COC(=O)C1=C(C)NC(C)=C(C(=O)OC)C1c1ccc(-c2cccc(Cl)c2Cl)o1 | 6 | -168 | -47 | -10 | -6 | 1 | nt | nt | nt | nt | nt
Brc1cccc(-c2nc(-c3ccncc3)no2)c1 | 72* | 5 | 6 | 0 | 50 | 70* | 27 | 54* | 64* | 59* | 26
Cc1ccc(C(=O)OCC(=O)c2ccc(Cl)s2)s1 | 24 | 25 | 1 | 1 | 30 | 54* | 52* | 46 | 80* | 40 | 28
O=C(CCN1C(=O)S/C(=C/c2ccc(F)cc2)C1=O)Nc1ccc(O)c(C(=O)O)c1 | -2 | -268 | -11 | 2 | -2 | 4 | nt | nt | nt | nt | nt
CCN1CCN(C=Nc2nc(C)cs2)CC1 | nt | nt | 1 | nt | nt | nt | nt | nt | nt | nt | nt
COc1ccc(NC(=O)OC(C)C)cc1 | 25 | 32 | 6 | 3 | 30 | 55* | 24 | 34 | 71* | 75* | 35
Cc1ccc(NC2Sc3ccccc3NC2=O)cc1 (stereo not drawn) | 30 | 9 | 2 | -3 | 53* | 77* | 53* | 41 | 68* | 57* | 55*
Cc1cc(=O)n2[nH]c(SCc3ccccc3)nc2n1 | -9 | 11 | 3 | 0 | -11 | -27 | nt | nt | nt | nt | nt
